Test results from ChEMBL document CHEMBL1275416, “Chlamydia pneumoniae growth inhibition in cells by the steroid receptor antagonist RU486 (mifepristone)” (Antimicrob Agents Chemother, 2008).
Active and inactive are the calls of the source. No cut-off for these calls is given here.

How the values were obtained:
Chlamydia pneumoniae [1] = test: Antimicrobial activity against Chlamydia pneumoniae infected in HEp-2 cells at 20 uM; assay type: functional, organism-based
Chlamydia pneumoniae [2] = test: Antimicrobial activity against Chlamydia pneumoniae infected in HEp-2 cells at 2 uM after 72 hrs; assay type: functional, organism-based
In short: (§1)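 HEp-2 cells were infected with C. pneumoniae (MOI 10, centrifuged at 800 x g for 1 h at room temperature) and washed. They were seeded at 5 x 10^4 cells/well and cultured 72 h with RU486 (0.02 to 2 µM; ethanol vehicle control). Freeze-thaw lysates were serially diluted 10-fold onto HEp-2 monolayers, spun, grown 72 h at 37°C with cycloheximide 1 µg/ml, and FITC anti-Chlamydia stained for IFU counts. Means of three experiments.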

Chlamydia pneumoniae [3] = test: Antimicrobial activity against Chlamydia pneumoniae infected in HEp-2 cells assessed as a reduction in 16S rRNA transcript at 2 uM after 72 hrs by RT-PCR; assay type: functional, organism-based
In short: (§2)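 Infected HEp-2 cells (5 x 10^5 cells/well) were treated with RU486 2 µM with or without cycloheximide 1 µg/ml. Total RNA was extracted at harvest. C. pneumoniae 16S rRNA was quantified by real-time RT-PCR (50 cycles, melt-curve check), and copies per reaction were taken from a standard curve of diluted C. pneumoniae DNA. Means ± SD, three experiments.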

Chlamydia pneumoniae [4] = test: Antimicrobial activity against Chlamydia pneumoniae infected in HEp-2 cells at 2 uM after 72 hrs in presence of cycloheximide; assay type: functional, organism-based
In short: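 Infected HEp-2 cells were held 72 h with RU486 2 µM and/or cycloheximide 0.1 to 10 µg/ml, with untreated and ethanol controls. Infective progeny in cell lysates was counted by IFU assay on HEp-2 monolayers with FITC anti-Chlamydia antibody staining. Means ± SD of three experiments.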

Chlamydia pneumoniae [5] = test: Antimicrobial activity against Chlamydia pneumoniae infected in HEp-2 cells assessed as a reduction in 16S rRNA transcript at 2 uM after 24 hrs by RT-PCR; assay type: functional, organism-based; in short: as §2
Chlamydia pneumoniae [6] = test: Antimicrobial activity against Chlamydia pneumoniae infected in HEp-2 cells assessed as growth inhibition at 2 uM pretreated for 1 hr before infection; assay type: functional, organism-based
In short: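 Before infecting HEp-2 cells, the bacteria were pretreated with 2 µM RU486 for 1 h or left untreated. Cells were then cultured with or without RU486 2 µM or cycloheximide 1 µg/ml. Infective progeny in 72 h lysates was assessed by IFU assay. Means ± SD of three experiments.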

Chlamydia pneumoniae [7] = test: Antimicrobial activity against Chlamydia pneumoniae infected in HEp-2 cells assessed as a reduction in 16S rRNA transcript at 2 uM after 24 hrs by RT-PCR in presence of cycloheximide; assay type: functional, organism-based; in short: as §2
Chlamydia pneumoniae [8] = test: Antimicrobial activity against Chlamydia pneumoniae infected in HEp-2 cells 0.02 to 2 uM after 72 hrs; assay type: functional, organism-based; in short: as §1
[9] = Cytotoxicity against human Hep2 cells at 20 uM; assay type: cell-based; conditions: hep-2, 20 µM
[10] = Cytotoxicity against human Hep2 cells at >2 uM; assay type: cell-based; conditions: hep-2
Chlamydia pneumoniae [11] = test: Antimicrobial activity against Chlamydia pneumoniae infected in HEp-2 cells assessed as a reduction in 16S rRNA transcript at 2 uM after 72 hrs by RT-PCR in presence of cycloheximide; assay type: functional, organism-based; in short: as §2
[12] = Cmax in pregnant women at 800 mg, po; assay type: ADME, organism-based; design: dose 800 mg, route oral; conditions: female, human, in vivo
Chlamydia pneumoniae [13] = test: Antimicrobial activity against Chlamydia pneumoniae infected in HEp-2 cells assessed as inhibition of bacterial replication at 2 uM after 24 hrs; assay type: functional, organism-based
In short: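 Time course: infected HEp-2 cells (MOI 10, centrifugation-assisted) were incubated with or without 2 µM RU486 for up to 72 h. At each time point, infective progeny in freeze-thaw lysates was titrated on fresh HEp-2 monolayers by IFU assay (72 h with cycloheximide 1 µg/ml, FITC anti-Chlamydia staining). Means ± SD, three experiments.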

Chlamydia pneumoniae [14] = test: Antimicrobial activity against Chlamydia pneumoniae infected in HEp-2 cells; assay type: functional, organism-based; in short: as §1

For `CC#C[C@]1(O)CC[C@H]2[C@@H]3CCC4=CC(=O)CCC4=C3[C@@H](c3ccc(N(C)C)cc3)C[C@@]21C` [MIFEPRISTONE], the Activity (Chlamydia pneumoniae [1]) was “Active”, the Activity (Chlamydia pneumoniae [2]) was “Active” and the Activity (Chlamydia pneumoniae [3]) was “Active”. The Activity (Chlamydia pneumoniae [4]) was “Active”, the Activity (Chlamydia pneumoniae [5]) was “Active” and the Activity (Chlamydia pneumoniae [6]) was “inactive”. For the same molecule, the Activity (Chlamydia pneumoniae [7]) was “inactive”, the Activity (Chlamydia pneumoniae [8]) was “Dose-dependent effect” and the Activity [9] was “Toxic”. The Activity [10] was “Toxic”, the Activity (Chlamydia pneumoniae [11]) was “inactive” and the Cmax [12] was 2500 ng/mL. For the same molecule, the inhibition (Chlamydia pneumoniae [13]) was “Active” and the Activity (Chlamydia pneumoniae [14]) was “Active”.
